In the EternaBench riboswitch data:

System: MS2 coat protein
Test: apparent Kd, MS2 coat protein; higher = weaker binding; RNA-MaP array; FMN 200 µM where present
How it was run: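 The titrant was SNAP-549-labelled MS2 coat protein, run from 0.7 or 1.5 nM in doubling steps to 3 µM. It was applied to designs transcribed by stalled E. coli RNA polymerase on Illumina sequencing-chip clusters, without ligand first and then with constant ligand, in 100 mM Tris-HCl pH 7.5, 80 mM KCl, 4 mM MgCl2, BSA, DTT, yeast tRNA and Tween-20. The apparent Kd is the median of filtered per-cluster binding-curve fits, with green signal normalised to red-channel RNA signal and control-cluster median Fmax.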

[1] = designed as: OFF switch for flavin mononucleotide, no ligand
[2] = ligand present: flavin mononucleotide, designed as: OFF switch for flavin mononucleotide
[3] = designed as: ON switch for flavin mononucleotide, no ligand
[4] = ligand present: flavin mononucleotide, designed as: ON switch for flavin mononucleotide

Row | Sequence | apparent Kd [1] [nM] | apparent Kd [2] [nM] | apparent Kd [3] [nM] | apparent Kd [4] [nM]
1 | UCAAGUAUGUAGGAUAUCGAUGUCCUCGGACAUCGAGAAGGACGUACAUGAGGAUCACCCAUGUAACUUGCAUG | 63.8 | 84.9 |  | 
2 | UUGGAAGUCGUAGGAUAUGUAGGAUAUUCCUACAUGAGGAUCACCCAUGUUGACAUGGAAGAAGGACAGAAGGACGAUGUCCAU |  |  | 642 | 6.99
3 | AAAACACAUGAGGAUCACCCAUGUAUCUGGACCAUAGGAUAUCCGCGCCCACUAGGGUGUGGAGAAGGGUGAGCCC |  |  | 204 | 245
4 | AGUGCCAUGUAGAAGGCAGAUCUGAUUCAGAUCUGAGGAUAUACAUGAGGAUCACCCAUGUAAAUGCACUGCACGAGAGUGCAA | 12 | 43.9 |  | 
5 | CAAGCCAUUCGCAACUGCCGGCCGCAGGAUAUGGGUCGUUUAUACAUGAGGAUCACCCAUGUCGCCUAGAAGGGCGGCUGGGUC |  |  | 260 | 38.9
6 | CGUUAUGAUAGAGGAUAUGUAAUACAUGAGGAUCACCCAUGUUACAUGGGUAAUAUUAAUAAUUAACAGAAGGCUAUCCUUUCG | 484 | 149 |  | 
7 | GUCAGCUCGUGAGGAUAUACAACACUGCUUCGGCAGUGUCUUAAGAUCACAUGAGGAUCACCCAUGUAGAAGGCACGAGCUGAU | 8.98 | 168 |  | 
8 | AACCUAUUACAGAAGGCCAGCUACAUGAGGAUCACCCAUGUCGAGUCAUGGAGGAUAUGUAGUAACCUGCACGCGGGCGGAUAC |  |  | 50.7 | 7.18
9 | AAGGAUAGAGGAUAUAUAUAGAUACAGAUUCAUGUAGAACUACAUGAGGAUCACCCAUGUAGAAGGCUAUCCUA | 15.7 | 60.4 |  | 
10 | GGGCUGUCAGGAUAUGCUUCGGCUUCGGAAAUGAAGUUGAAGUAGAAGGGACAUGAGGAUCACCCAUGUGGCCC | 28.9 | 35 |  | 
11 | AAAAAGGUAGGAUAUACGAAAAAAAAGGGUAGAAAAAAAACACAUGAGGAUCACCCAUGUAGAAGGACCAAAAA | 27.4 | 63 |  | 
12 | UAGUGAUUGCAAGGAUAUGCUAGUUUUUAUUUGUGUUUGAUAACAAACAUGAGGAUCACCCAUGUGCAGAAGGUGCUAGAUAUG |  |  | 566 | 510
13 | GCGCGAAGGUAGGAUAUCCAGGCAUCUUGCCGCGGAGAAGGACCCACAUGAGGAUCACCCAUGUGGUGAUCCUG | 13.5 | 14.4 |  | 
14 | ACUAGAUGAGGAUAUGCAUAUUUUCGUGUUCUUCUAGGUUAACAUGAGGAUCACCCAUGUAGAAGGCGUCUGGA | 19.6 | 37.7 |  | 
15 | AAUGAAUAUAAAUUGUAUUUGUCGUAGGAUAUGGGUGACAUGAGGAUCACCCAUGUUGCAGACGACCAGAAGGGCGGCGGAUAU |  |  | 18 | 18.2
16 | CUGAUGUCAGGAUAUCGGUGGCUCACUUGUGUGUGCCAGACCGAGAAGGGACAUGAGGAUCACCCAUGUCUUUA | 20.2 | 46.2 |  | 
17 | AUGCUUCACACAGGAUAUACAUGAGGAUCACCCAUGUGUCCUACGUAGCUGACACGAGCUACGCGGUAGAAGGGUGUGAAGCAU | 18.6 | 93.7 |  | 
18 | GAGUAGUUGAAAGGAUAUCGAUUGUUAUAGAAUCGAGAAGGUUCUAACAUGAGGAUCACCCAUGUAGGACUAUUCCUGUGUAUC |  |  | 12.9 | 11
19 | UUUUAACAUGAGGAUCACCCAUGUGAGGAUAUCGUUAUUUUUAUUAAUAUUAAUAAAACGAGAAGGCACAUUUU | 104 | 114 |  | 
20 | GGAUAGGAGAGAGGAUAUACGUGCUAGAGAUACUAGCAAAAUUUCCUCACAUGAGGAUCACCCAUGUAGAAGGCUGUCCUAUCG | 11.1 | 210 |  | 
21 | AAAUUGCUAGAGGAUAUCGGAUAGGAUCUAUUACGAGAAGGUUAGACAUGAGGAUCACCCAUGUUCUGUUGGGA | 42.6 | 123 |  | 
22 | AUAUCCGAAGCAGGAUAUCGACGAGGUGUCGAGAUAGAGCGUACUCACAUGAGGAUCACCCAUGUCGAGAAGGGCUAUAGGAUA | 22.2 | 83.4 |  | 
23 | UUGUUGUAUGAAGGAUAUACUUAACAUGAGGAUCACCCAUGUGGUGUUGUGAGUGAGUGAGUUUAGUAGAAGGUCAAUUCUUUU | 221 | 201 |  | 
24 | CCAUAAUUGAUCCAAUUUUACAACAUGAGGAUCACCCAUGUGCAGGAUAUCGUGAAAGUUAAAUACGAGAAGGGCAAGAACUGC | 560 | 356 |  | 

Row | Sequence | apparent Kd [1] [nM] | apparent Kd [2] [nM] | apparent Kd [3] [nM] | apparent Kd [4] [nM]
25 | AAACAGUACGAGAAGGGCUACAUGAGGAUCACCCAUGUAGACGGUCGUGUGGCAGGAUAUCGAACACACCGAAAACGGUGCGUU | 5.32 | 7.09 |  | 
26 | GCGUUACAUGAGGAUCACCCAUGUGAGGAUAUGGUGCGGUAGUGUCCUGUCGCGUACUCCAGAAGGCGCGGGUG | 137 | 240 |  | 
27 | ACAUGAGGAUCACCCAUGUAAAGCGAGGAUAUUUCACUGCACAUGAGGUUCGCCCAUGUUCUGCGGAAGAAGGUGCAAAUAAUU |  |  |  | 28.1
28 | CACCGUUACAGAGGAUAUCGUACAUGAGGAUCACCCAUGUAAUAAAUGAGAAUUUCGGAUGUAUGCGAGAAGGCUGGAAUCGGC | 28.5 | 36.1 |  | 
29 | AUGUGGUUCCCGGCCGUCGUGUACGAGGAUAUCCUCGAACAUGAGGAUCACCCAUGUAACGUUGUGGAGAAGGCGUACGCUCGG |  |  | 31.3 | 5.48
30 | ACGAGUAAAGCAGGAUAUCUAUUGUCUCUGUAACAUGAGGAUCACCCAUGUAGAGAAGGGCUUAGUCAUACACUUCGAAGUUGC | 9.78 | 9.77 |  | 
31 | GGCCCGCGCGUGAGGAUAUGCUGAUUCUAGGAUUAGCAGAAGGCACAUGAGGAUCACCCAUGUCCAACUUGUCU | 28.6 | 36.1 |  | 
32 | UUAGCGUAAGUAAGGAUAUGCUGGUCGAAAGACCAGCAGAAGGUACAUGAGGAUCACCCAUGUGGAUUCGUUAU | 27.8 | 92.6 |  | 
33 | GCGUGAUUGUAGAAGGUACAUGAAAAUAUUUAAUACCUCAAGUAACAUGAGGAUCACCCAUGUAGUAAGGAUAUACAUAUACGC |  |  | 95 | 56.8
34 | CGAUACAUGAGGGUCUCCCAUGACAUGAGGAUCACCCAUGUGCAGGAUAUACGUGUGAUGGUAUAGUAGAAGGGCACUCUAUGU | 29.2 | 36.9 |  | 
35 | GUCCUACAUGAGGAUCACCCAUGUAAGGAUAUGCUAGCGGUCGGAUGACUGACUGCUAGCAGAAGGUACAUGAU | 15.2 | 24.9 |  | 
36 | ACAUGAGGAUCACCCAUGUGAUGAUCUCCCAUGUUAUAUUUCAGAAGGCUCGCGUGUUUGAUGAGAGAGGAUAUGGAAUAUACG | 325 | 272 |  | 
37 | GAAUUAAAGAUCCAAUUUUACAACAUGAGGAUCACCCAUGUGCAGGAUAUCGUGUGUUUUAUAUUCGAGAAGGGCAAAUACAUU | 100 | 187 |  | 
38 | GUUUCACAUGAGGAUCACCCAUGUGAGGAUAUAGAUUUUUUAGUAAUAAUUGUUGGAUUUAGAAGGCGCGUGAU | 22 | 21.5 |  | 
39 | UAUAUGUCAGGAUAUCGCAACUGCGCGCGCAAGAAUCAUAACGAGAAGGGACAUGAGGAUCACCCAUGUACACU | 18.6 | 25.7 |  | 
40 | AUUUUGUGAGGAUAUGUGGCUUCGAUCGUGAGAUCGAGGCUACAGAAGGCACAUGAGGAUCACCCAUGUUCCUA | 20.6 | 206 |  | 
41 | AAUAACAGAGGAUAUACUGUUUUAUGUGUUUGUUGUUUUAAACAUGAGGAUCACCCAUGUAGAAGGCUGAGUAA | 23.2 | 23.7 |  | 
42 | CAUGUCCUCACAGGAUAUGCAAUGUAUUUCAUUGCAGAAGGGUGAAUACAUGAGGAUCACCCAUGUGGACAUGAUAUAUUUAAG |  |  | 880 | 76.6
43 | UAAGAUUAUGUAGGAUAUGGUUAUCUAUGUCUAGUUACUAGACAUAGAUAACCAGAAGGACAUGAGGAUCACCCAUGUUGAACG | 7.73 | 16.9 |  | 
44 | AGGUACAUGAGGAUCACCCAUGUAAGAGCCCUCAUGCGAUGUAGAAGGAUAAUGCGAGAAGAGCUAUAGGAUAUACAUGAGAAA | 156 | 139 |  | 
45 | ACUAGAUGAGGAUAUGCACAUUUUAGUGUUCCUCUAGAUUAACAUGAGGAUCACCCAUGUAGAAGGCGUCAUUA | 68 | 76.6 |  | 
46 | GUUGCAAAUGAGAAGGCGAUCAUGAAACAUGAUCGAGGAUAUCAUGUUUACAUGAGGAUCACCCAUGUAUGGGUAUAUUGCAGC |  |  | 402 | 22.2
47 | GAACGUGAGACGACCGUGGGUACAUGAGGAUCACCCAUGUGCAGAAGGCGAAUAUGACGAUGUGUCGAGGAUAUGCACAGCUCA | 22.4 | 97.6 |  | 
48 | GGACGGUUAGUGAGGAUAUGCUCUACCUCGGUAGAGCAGAAGGCACAUGAGGAUCACCCAUGUGAAAACUGUUC | 16.6 | 21.2 |  | 
